Test results reported in ChEMBL document CHEMBL1629471, “Synthesis of (S)-(+)-decursin and its analogues as potent inhibitors of melanin formation in B16 murine melanoma cells” (Eur J Med Chem, 2010).

Key:
B16-F10 [1] = assay: Inhibition of melanin production in mouse B16F10 cells at 100 uM after 2 days; type: functional; settings: B16-F10, 48 h
Outline: (§1)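 Extracellular melanin release: B16 murine melanoma cells seeded at 1×10^5 per well overnight, then alpha-MSH added with or without compound in phenol red-free DMEM for 2 d. Melanin in the medium quantified by absorbance at 405 nm. Cells were maintained in DMEM with 10% heat-inactivated FBS and 1% penicillin-streptomycin at 37 °C, 5% CO2.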

[2] = Cytotoxicity against mouse B16F10 cells assessed as cell viability after 24 hrs by MTT assay; type: cell-based, B16-F10; parameters: concentration or dose not given beside the values
Outline: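 B16 murine melanoma cells (DMEM, 10% heat-inactivated FBS, 1% penicillin-streptomycin, 5% CO2, 37 °C) exposed to compounds or no compound for 24 h. MTT (5 mg/ml in PBS) added, 3 h at 37 °C, formazan dissolved in DMSO, absorbance read at 570 nm.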

B16-F10 [3] = assay: Inhibition of melanin production in mouse B16F10 cells at 500 uM after 2 days; type: functional; settings: B16-F10, 48 h; outline: as §1

SMILES | inhibition at 100 µM (B16-F10 [1]) [%] | cytotoxicity (% decrease in viability) at 24 h [2] [%] | inhibition at 500 µM (B16-F10 [3]) [%]
CC1(C)Oc2cc3oc(=O)ccc3cc2C[C@@H]1OC(=O)/C=C/c1ccco1 | 33 | -1.4 | 
COc1cc(/C=C/C(=O)O[C@H]2Cc3cc4ccc(=O)oc4cc3OC2(C)C)cc(OC)c1OC | 18.8 | 4.1 | 
CC1(C)Oc2cc3oc(=O)ccc3cc2C[C@@H]1OC(=O)/C=C/c1cccs1 | 71.6 | -15.4 | 
C=C(C)C(=O)O[C@H]1Cc2cc3ccc(=O)oc3cc2OC1(C)C | 58.1 | 58.4 | 
CC(=O)Oc1ccc(/C=C/C(=O)O[C@H]2Cc3cc4ccc(=O)oc4cc3OC2(C)C)cc1 | 76.1 | 58 | 
CC(=O)Oc1ccc(/C=C/C(=O)O[C@H]2Cc3cc4ccc(=O)oc4cc3OC2(C)C)cc1OC(C)=O | 30.7 | 49.4 | 
COc1ccccc1CCC(=O)O[C@H]1Cc2cc3ccc(=O)oc3cc2OC1(C)C | 68.9 | 6.1 | 
CC1(C)Oc2cc3oc(=O)ccc3cc2C[C@@H]1OC(=O)/C=C/c1ccccc1 [DIHYDROPYRANOCOUMARIN D2] | 72.1 | 0.8 | 
OC[C@H]1O[C@@H](Oc2ccc(O)cc2)[C@H](O)[C@@H](O)[C@@H]1O [ARBUTIN] |  | -6.2 | 41
CC1(C)Oc2cc3oc(=O)ccc3cc2C[C@@H]1OC(=O)/C=C/c1ccc(O)cc1 | 66.4 | 65.8 | 
CC(=O)Oc1ccccc1/C=C/C(=O)O[C@H]1Cc2cc3ccc(=O)oc3cc2OC1(C)C | 65.9 | 63.1 | 
C=CCCC(=O)O[C@H]1Cc2cc3ccc(=O)oc3cc2OC1(C)C | 36.4 | -0.4 | 
CCCCC(=O)O[C@H]1Cc2cc3ccc(=O)oc3cc2OC1(C)C | 76.5 | 10.4 | 
CC(=O)Oc1cc(/C=C/C(=O)O[C@H]2Cc3cc4ccc(=O)oc4cc3OC2(C)C)cc(OC(C)=O)c1OC(C)=O | 35.4 | 54.8 | 
CC1(C)Oc2cc3oc(=O)ccc3cc2C[C@@H]1OC(=O)/C=C/c1cccc(O)c1 | 73.8 | 47.9 | 
CC1(C)Oc2cc3oc(=O)ccc3cc2C[C@@H]1O [DECURSINOL] | 12.2 | 1.4 | 
CC1(C)Oc2cc3oc(=O)ccc3cc2C[C@@H]1OC(=O)/C=C/c1ccccc1O | 76.8 | 74.2 | 

SMILES | inhibition at 100 µM (B16-F10 [1]) [%] | cytotoxicity (% decrease in viability) at 24 h [2] [%] | inhibition at 500 µM (B16-F10 [3]) [%]
CC1(C)Oc2cc3oc(=O)ccc3cc2C[C@@H]1OC(=O)/C=C/c1cc(O)c(O)c(O)c1 | 59.2 | 42.9 | 
C/C=C(/C)C(=O)O[C@H]1Cc2cc3ccc(=O)oc3cc2OC1(C)C [DECURSINOL ANGELATE] | 74.5 | -2.4 | 
CC/C=C/C(=O)O[C@H]1Cc2cc3ccc(=O)oc3cc2OC1(C)C | 79.4 | 39.5 | 
C/C=C(\C)C(=O)O[C@H]1Cc2cc3ccc(=O)oc3cc2OC1(C)C [DECURSINOL TIGLATE] | 71.5 | 16.4 | 
CCCCCCCCCC(=O)O[C@H]1Cc2cc3ccc(=O)oc3cc2OC1(C)C | 79.3 | 28.2 | 
CC(C)=CC(=O)O[C@H]1Cc2cc3ccc(=O)oc3cc2OC1(C)C [DECURSIN] | 71 | -9.7 | 
CC(=O)Oc1cccc(/C=C/C(=O)O[C@H]2Cc3cc4ccc(=O)oc4cc3OC2(C)C)c1 | 80.7 | 31.4 | 
CC1(C)Oc2cc3oc(=O)ccc3cc2C[C@@H]1OC(=O)CCc1ccccc1 | 62.8 | -0.6 | 
CC(=O)O[C@H]1Cc2cc3ccc(=O)oc3cc2OC1(C)C | -5.7 | 3.7 | 
CC1(C)Oc2cc3oc(=O)ccc3cc2C[C@@H]1OC(=O)/C=C/c1ccc(O)c(O)c1 | 43.5 | 67.6 | 
COc1ccc(/C=C/C(=O)O[C@H]2Cc3cc4ccc(=O)oc4cc3OC2(C)C)cc1OC | 42.4 | -1.4 | 
CC1(C)Oc2cc3oc(=O)ccc3cc2C[C@@H]1OC/C=C/c1ccccc1 [PROGERININ] | 33.8 | -12.5 | 
C=CCC(=O)O[C@H]1Cc2cc3ccc(=O)oc3cc2OC1(C)C | -8.1 | 0.6 | 
COc1cccc(/C=C/C(=O)O[C@H]2Cc3cc4ccc(=O)oc4cc3OC2(C)C)c1 | 37.9 | 14.5 | 
COc1ccccc1/C=C/C(=O)O[C@H]1Cc2cc3ccc(=O)oc3cc2OC1(C)C | 63.7 | -5.1 | 
CC1(C)Oc2cc3oc(=O)ccc3cc2C[C@@H]1OC(=O)/C=C/c1cccnc1 | 53.5 | 5 | 
COc1ccc(/C=C/C(=O)O[C@H]2Cc3cc4ccc(=O)oc4cc3OC2(C)C)cc1 | 40.3 | -3.5 | 
